Only some compounds are listed: those with a hit (about 4.9% of all), similar ones and a draw of the others.
APP 5'UTR act – activators of APP 5'UTR luciferase reporter, primary screen, SH-SY5Y cells | SH-SY5Y APP 5'UTR luciferase reporter, luminescence; zero percent = DMSO vehicle wells | activation, % at 2 µM | 190,000 tested, 1% active | AID 1276, 2008;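 active = activation above a set limit, based on mean plus 3 SD of controls, cut at about 140% in these data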
STAT3 act – IL-6 driven STAT3 reporter potentiators, primary screen, U3A cells, luciferase, luminescence, MLSCN library; IL-6 STAT3-luciferase reporter; 100% = signal with IL-6 EC80 alone; activation (% of control), % at 5.6 µM; 190,000 tested, 0.91% active; AID 871, 2007;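 active = activation above the screen-wide mean of compound activation plus 3 SD, cut at about 130% in these data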;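 note: 0% = background luminescence of wells with medium and substrate only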
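Material: STAT3-luciferase reporter U3A cells; Probe or stimulus: IL-6 (33 ng/mL); Incubation: compound pre-incubation 1 h before IL-6, then 6 h stimulation at 37 °C; Technique: luminescence from STAT3-driven luciferase reporter; Evaluation: % activation versus median of IL-6-stimulated wells; Controls: IL-6-only high control.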
STAT3 inh – IL-6 driven STAT3 reporter inhibitors, primary screen, U3A cells, luciferase, luminescence, MLSCN library | IL-6 STAT3-luciferase reporter; host cell line lacks STAT1 | inhibition, % at 5.5 µM | 190,000 tested, 0.89% active | AID 862, 2007;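 active = inhibition above the mean inhibition across all screened compounds plus 3 SD, cut at about 44% in these data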;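 note: 0% = DMSO only wells and 100% = 100 µM nifuroxazide control wells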
STAT1 inh – STAT1 signaling inhibitors, primary screen, cell-based, HTS, luciferase reporter | NIH 3T3 STAT1-luciferase reporter, IFN-gamma, luminescence | inhibition, % at 5.5 µM | 200,000 tested, 0.35% active | AID 920, 2007;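 active = inhibition above a set limit, the mean inhibition across all tested compounds plus 3 SD, cut at about 34% in these data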;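 note: 0% = IFN-gamma with DMSO and 100% = IFN-gamma with 300 µM nifuroxazide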
STAT1 activator – STAT1 signaling activators, primary screen, cell-based, HTS, luciferase reporter; activation (% of control), % at 5.5 µM; 200,000 tested, 2.6% active; NIH 3T3 STAT1-luciferase reporter, IFN-gamma, luminescence; 100% = IFN-gamma alone, no compound; AID 932, 2007;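 active = activation above the screen-wide mean activation plus 3 SD, cut at about 130% in these data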;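 note: raw ratio to IFN-gamma control signal so 100% means no change and 0% no light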
NF-kB neuron act – activators of NF-kB expression in neurons, primary screen, cell-based, HTS. human neuronal cells, NF-kB reporter expression; active compounds read high. fold change at 12.5 µM. 190,000 tested, 1.6% active. AID 1239, 2008; in the data active = fold change above about 3.3
Active calls of the source: *; / = no result given.

SMILES | APP 5'UTR act | STAT3 act | STAT3 inh | STAT1 inh | STAT1 activator | NF-kB neuron act
NNC(=O)c1cccc(O)c1 | 27.4 | 104.9 | -8.7 | -6.3 | 108.3 | 1.24
CCN(CC)CCCN(C(=O)c1cccs1)c1nc(-c2ccc(OC)cc2)cs1 | 4.6 | 102.2 | 0.4 | -5.6 | 105.1 | 0.89
Cc1nc(-c2ccc(Cl)cc2)sc1C(=O)O | 45.9 | 113.1 | -14.0 | -42.8 | 138.0* | 2.19
Cc1ccc(N/C(N)=N/c2nc(C)cc(N3CCCCC3)n2)c(C)c1 | -12.1 | 69.6 | 40.6 | 35.9* | 64.9 | 1
CC(C)(C)c1ccc(C(=O)N/N=C/c2cccc(Cl)c2)cc1 | / | 92.9 | 7.1 | -23.1 | 121.2 | 2
Cc1nc2ccc(NC(=O)Cc3ccc4c(c3)OCCO4)cc2s1 | 14.9 | 93.0 | 7.6 | -8.5 | 107.7 | 1.2
Cc1nnc(NN2CCOCC2)[nH]c1=O | 18.1 | 93.9 | 8.9 | -3.7 | 102.4 | 1.08
c1ccc(-c2nnc(-c3ccncc3)o2)cc1 | 28.6 | 98.4 | 3.0 | -27.7 | 117.3 | 1.83
Fc1ccc(/C=N/Nc2ncnc3nc[nH]c23)cc1F | 33.0 | 84.8 | 17.6 | -19.5 | 117.7 | 1.89
Cc1ccc(Nc2nc(-c3ccc(O)c(O)c3)cs2)nc1 | -5.9 | 84.7 | 21.0 | -41.8 | 136.4* | 9.45*
Cc1ccc(C)n1-c1ccc(N(C)C)cc1 | 130.4 | 102.5 | 0.5 | 6.5 | 92.9 | 0.79
Cc1ccc(C2(c3noc(CN(C)Cc4cccnc4)n3)CCCC2)cc1 | -10.4 | 105.5 | -1.8 | 3.3 | 95.6 | 0.93
O=C(/C=C\Nc1ccc(Cl)cn1)c1ccc(Br)cc1 | 123.1 | 98.7 | 8.4 | -38.6 | 134.1* | 1.59
Cc1ccc(OCCCCn2cnc3ccccc32)cc1 | 8.6 | 82.0 | 26.1 | 16.8 | 82.2 | 1.32
CC(=O)c1cccc(NC(=O)CCOc2ccccc2)c1 | 9.0 | 108.7 | -5.4 | -3.8 | 103.6 | 2.07
Cc1cccc(Nc2nn3c(=O)c4ccccc4nc3s2)c1 | 69.1 | 102.2 | 0.1 | -34.6 | 131.7* | 1.89
CCOc1ccc(N2C(=O)/C(=C\c3ccccc3OC)S(=O)(=O)C2c2cccc([N+](=O)[O-])c2)cc1 (configuration not stated) | 10.0 | 108.9 | -12.2 | -7.6 | 106.8 | 1.25
CN(C)c1ccc(Cl)cc1N | -4.3 | 104.8 | -0.2 | -4.8 | 103.2 | 0.91
O=C(Nc1ccc2cn[nH]c2c1)c1ccccc1F | 82.5 | 95.5 | 4.0 | -49.5 | 146.6* | 1.04
CCCCCCCCCC[n+]1cccc2c3ccccc3ccc21 | -23.8 | 28.6 | 87.2* | 50.8* | 52.0 | 1.77
CCOC(=O)c1ccc(-c2cccc(C(F)(F)F)c2)nc1C | -12.3 | 93.0 | 18.1 | -4.2 | 103.7 | 1.71
N/C(=N\OC(=O)c1ccco1)c1ccccc1 | 141.6* | 88.5 | 15.8 | -49.7 | 143.4* | 2.2
Cc1ccc(O)c(/C=N/NC(=O)c2[nH]ncc2Br)c1 | -1.5 | 103.2 | -5.0 | -35.2 | 131.4* | 8.05*
CCCc1cc(C(=O)Nc2ccccc2C(=O)OC)no1 | -9.6 | 107.8 | -4.0 | -7.7 | 106.9 | 1.18
O=C(CCN1C(=O)c2ccccc2C1=O)Nc1sc2c(c1C(=O)NCC1CCCO1)CCC2 (configuration not stated) | -7.8 | 100.5 | -2.9 | -7.7 | 106.9 | 0.78
SMILES | APP 5'UTR act | STAT3 act | STAT3 inh | STAT1 inh | STAT1 activator | NF-kB neuron act
CCN(CCn1cccn1)C(=O)CCc1nnc(-c2ccc3c(c2)OCO3)o1 | 5.8 | 104.2 | 7.0 | -20.1 | 117.4 | 1.44
O=C1NC2(CCCCC2)C(=O)N1/N=C/c1ccccc1Br | 6.3 | 106.7 | 1.0 | -32.3 | 130.7* | 1.97
COc1ccc2oc(C(=O)NC(C)(C)C)c(C)c2c1 | 80.2 | 116.9 | -15.2 | -54.2 | 145.5* | 0.96
Cc1cc[n+](CC2OCc3ccccc3CO2)cc1 | 7.4 | 99.4 | 6.0 | 4.7 | 94.4 | 0.96
CC(=O)c1ccc(N/C=C\C(=O)c2ccc(C)cc2)cc1 | 127.4 | 93.8 | 9.5 | -54.4 | 148.1* | 1.03
COCCn1c(C)cc(C(=O)COC(=O)c2c(C)nn(Cc3ccccc3)c2C)c1C | 8.0 | 97.2 | 8.4 | 7.3 | 93.4 | 0.88
O=C(CSc1ccccn1)Nc1ccc2c(c1)C(=O)c1ccccc1C2=O | 82.8 | 98.9 | -1.1 | -18.6 | 120.1 | 1.06
COc1ccc(C2=NOC(CN3C(=O)c4ccccc4S3(=O)=O)C2)cc1 (configuration not stated) | 137.2* | 89.7 | 15.4 | -50.3 | 147.5* | 5.48*
O=C(NCCc1ccccc1)c1cnc2sccn2c1=O | 74.0 | 99.0 | 1.4 | -36.9 | 135.6* | 2
Oc1ccccc1NCC(O)Cn1ccc2ccccc21 (configuration not stated) | 12.4 | 134.5* | -35.4 | -1.8 | 101.6 | 0.91
COc1cccc(CNc2cnc3ccccc3c2)c1O | 93.3 | 73.2 | 34.9 | 6.4 | 95.3 | 7.56*
c1ccc(-c2ccc(-c3nc(-c4ccccn4)no3)cc2)cc1 | -46.1 | 9.7 | 109.0* | 92.2* | 17.6 | 0.3
Cc1cc(C(=O)CSc2nncn2C)c(C)n1-c1ccccc1 | 122.1 | 72.3 | 36.9 | 4.2 | 96.0 | 4.2*
CC(=O)/C(=N/Nc1ccc(C)cc1)Sc1nnc(CCc2ccccc2)n1-c1ccccc1 | -1.1 | 99.2 | -1.4 | 1.8 | 100.5 | 4.39*
CCc1cc2c(=O)[nH]c(N3CCCC3)nc2s1 | 14.7 | 108.6 | -13.4 | -9.7 | 111.5 | 1.41
CCCCCOc1ccc(CN2CCOCC2)cc1Cl | 144.0* | 106.2 | -0.6 | -15.1 | 115.5 | 1.95
Cn1c(CN2CCCCC2)nc2cc(NC(=O)c3ccccc3)ccc21 | 13.6 | 89.5 | 16.1 | -7.3 | 106.8 | 1.06
CNc1cc([N+](=O)[O-])ccc1N/C=C/C(=O)c1ccc2c(c1)OCO2 | 9.3 | 134.7* | -38.1 | -38.7 | 134.6* | 1.04
COc1ccc(C2=NC(c3ccccc3)CO2)cc1 (configuration not stated) | 39.9 | 73.9 | 28.3 | -47.0 | 142.8* | 1.36
CCOC(=O)Cn1c(-c2ccccc2)nc2ccccc2c1=O | 20.2 | 95.7 | 12.6 | -32.5 | 129.1* | 1.17
O=C(CSC1=NCCN1)Nc1ccccc1[N+](=O)[O-] | -19.2 | 111.5 | -9.8 | -22.1 | 118.4 | 1.12
O=C1/C(=C/c2ccc(N3CCCC3)cc2)NC(=S)N1C1CC1 | 34.7 | 90.6 | 10.0 | -17.1 | 115.7 | 0.89
CC(C)(C)c1ccc(-c2nc(C#N)c(NCc3ccncc3)o2)cc1 | / | 106.9 | -2.1 | -34.1 | 131.2* | 2.33
CCOc1ccc(C(=O)Nc2cccc(C(=O)O)c2C)cc1Cl | 43.5 | 38.7 | 74.6* | 50.9* | 54.5 | 3.45*
CC(=O)c1cccc(NC(=O)C(=O)Nc2cccc3ccccc23)c1 | 70.0 | 100.8 | 1.3 | -42.1 | 136.8* | 1.47
CCn1c2ccccc2c2cc(CN3CCN(S(=O)(=O)Cc4ccccc4)CC3)ccc21 | 10.4 | 101.2 | -2.4 | 8.0 | 92.9 | 1.28
COc1ccc(Cl)cc1NC(=O)c1cnc2sccn2c1=O | 19.9 | 99.4 | 0.9 | -3.3 | 104.0 | 1.47
